From ChEMBL document CHEMBL4014347, “Targeting Mycolic Acid Transport by Indole-2-carboxamides for the Treatment of Mycobacterium abscessus Infections” (J Med Chem, 2017)
Converted amounts (≈) assume the structure as drawn.

Columns and labels:
[1] = system: Mycobacteroides abscessus; test: Antibacterial activity against CF patient derived Mycobacterium abscessus subsp. massiliense isolate 140 smooth variant after 3 to 5 days by two fold serial dilution method; format: functional
How it was run: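 Broth microdilution in cation-adjusted Mueller−Hinton broth per CLSI; inoculum 5 × 10^6 CFU/mL of exponential-phase bacteria; two-fold serial dilutions, solvent-only wells as control; 30 °C for 3−5 days; MIC read visually and confirmed by absorbance at 560 nm; triplicate on three independent occasions.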

CYP2C8 = molecular target: T1, CYP2C8 (Homo sapiens, UniProt P10632); test: Inhibition of CYP2C8 in human liver microsomes preincubated for 5 mins followed by NADPH addition at 10 uM measured after 10 mins by LC-MS/MS analysis relative to control; format: ADME
T1 sequence (P10632 whole entry): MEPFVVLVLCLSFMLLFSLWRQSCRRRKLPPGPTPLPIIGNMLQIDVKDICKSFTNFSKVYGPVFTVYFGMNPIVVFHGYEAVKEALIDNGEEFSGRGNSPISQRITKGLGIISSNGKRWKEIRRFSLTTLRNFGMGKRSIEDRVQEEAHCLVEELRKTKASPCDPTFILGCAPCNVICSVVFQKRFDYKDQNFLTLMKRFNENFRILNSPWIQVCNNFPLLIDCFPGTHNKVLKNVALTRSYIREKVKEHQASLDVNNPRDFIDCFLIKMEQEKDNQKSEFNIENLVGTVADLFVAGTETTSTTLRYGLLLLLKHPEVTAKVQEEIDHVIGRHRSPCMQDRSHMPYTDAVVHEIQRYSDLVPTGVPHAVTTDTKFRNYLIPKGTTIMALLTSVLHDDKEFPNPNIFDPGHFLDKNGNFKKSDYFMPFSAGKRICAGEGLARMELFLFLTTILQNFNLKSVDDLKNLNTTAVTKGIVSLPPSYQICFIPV

Compound: O=C(NC1CCCCCC1)c1cc2c(Cl)cc(Cl)cc2[nH]1
- MIC [1]: 0.125 µg/mL (≈ 0.384 µM)
- inhibition at 10 min, 10 µM (CYP2C8): 20%
